Compound activity: PubChem BioAssay, Broad Institute
IDH1 mut inh: inhibitors of human IDH1 R132H | actives 0.18% (n = 70,000) | IDH1 R132H reductase, diaphorase/resazurin fluorescence, 60 min | inhibition, % at 10 µM | O75874 | AID 624101; in the data active = inhibition above about 34%; inconclusive = no clear call, values can overlap the other calls; inactive = below about 11%
T cruzi growth-1: inhibitors of T. cruzi proliferation | actives 5.9% (n = 77,000) | T. cruzi beta-gal in NIH3T3, GalScreen luminescence, 90 h | inhibition, % at 8.34 µM;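 active = mean inhibition above about 93%, with at least 55% of replicates each passing it, limit read from the data, passing the limit was not always enough; inconclusive = only one of those two conditions holds; inactive = neither condition holds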
KDM4C inh: inhibitors of human demethylase GASC-1 KDM4C. actives 0.15% (n = 96,000). inhibition, % at 12.5 µM. AID 720574. GST-KDM4C 2-372, H3K9me3 peptide, LANCE TR-FRET. Q9H3R0;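 active = mean replicate inhibition above about 25%, with at least 55% of replicates also reaching it, limit read from the data, passing the limit was not always enough; inconclusive = only one of those two conditions met; inactive = neither condition met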
Target sequence (Q9H3R0 2-372 limits assumed): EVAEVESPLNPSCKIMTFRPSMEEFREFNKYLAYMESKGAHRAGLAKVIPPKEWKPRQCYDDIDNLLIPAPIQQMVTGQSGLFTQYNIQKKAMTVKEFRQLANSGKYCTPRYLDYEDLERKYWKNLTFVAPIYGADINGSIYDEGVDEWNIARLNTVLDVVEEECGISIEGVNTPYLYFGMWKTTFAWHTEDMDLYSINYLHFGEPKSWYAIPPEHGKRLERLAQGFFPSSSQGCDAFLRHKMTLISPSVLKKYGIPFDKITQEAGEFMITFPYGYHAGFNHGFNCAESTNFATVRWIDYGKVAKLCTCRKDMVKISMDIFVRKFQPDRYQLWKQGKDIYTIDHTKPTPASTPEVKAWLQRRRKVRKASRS
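System: N-terminal GST-fused human GASC-1 (KDM4C) fragment, residues 2-372 / Amount: 10 nM GST-KDM4C in enzyme reaction / Also added: H3K9me3 peptide with Fe(II)/2OG / Times: 30 min demethylation and 1 h detection at room temperature / Signal: LANCE TR-FRET / Read-out basis: Fall in 671/618 emission ratio as inhibition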
T cruzi growth-2: inhibitors of T. cruzi proliferation | shares compounds with T cruzi growth-1 | inhibition, % at 8.35 µM | AID 651739 | T. cruzi beta-gal in NIH3T3, GalScreen luminescence, 90 h | actives 72% (n = 5,600);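 active = mean replicate inhibition above about 95% and at least 55% of replicates individually reaching it, limit read from the data; inconclusive = only one of the two criteria is met; inactive = neither criterion is met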
T cruzi growth-3: Trypanosoma cruzi proliferation inhibition | shares compounds with T cruzi growth-1 | T. cruzi beta-gal in NIH3T3, GalScreen luminescence, 90 h | inhibition, % at 2.09 µM | actives 21% (n = 5,600) | AID 651740;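 active = mean inhibition above about 95%, with at least 55% of replicates also reaching it, limit read from the data; inconclusive = meets just one of the two conditions; inactive = meets neither condition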
3T3 cytotox: NIH/3T3 (mouse) viability loss | shares compounds with T cruzi growth-1 | NIH/3T3 viability, CellTiter-Glo ATP luminescence, 90 h | cytotoxicity (signal decrease), % at 8.35 µM | actives 14% (n = 5,600) | AID 651742;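 active = mean signal decrease across replicates above about 35% based on untreated-well scatter, with enough replicates individually passing, limit read from the data; inconclusive = no rule stated though some were filed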
3T3 cytotox 2: cytotoxicity in mouse NIH/3T3 fibroblasts | NIH/3T3 viability, CellTiter-Glo ATP luminescence, 90 h | shares compounds with T cruzi growth-1 | actives 56% (n = 5,600) | inhibition, % at 24.9 µM;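 active = mean loss of cell viability signal at or above a set limit, and enough replicates individually reaching it; inconclusive = meets only the mean limit or only the replicate share; inactive = meets neither condition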
Large screens that a line does not name were inactive (follow-up assays come after a bar, where shown). Shown is part of a subset that was picked to be rich in hits.

COc1ccc(S(=O)(=O)N(C)CC(=O)Nc2ccc(I)cc2)cc1OC	none (no result: T cruzi growth-1, KDM4C inh)
C[C@H](CO)N1C[C@H](C)[C@@H](CN(C)S(=O)(=O)c2ccc(C(F)(F)F)cc2)OCc2ccccc2-c2ccccc2C1=O	T cruzi growth-1 102 | T cruzi growth-2 102 | T cruzi growth-3 inactive | 3T3 cytotox inactive | 3T3 cytotox 2 54
C[C@@H]1CCCCO[C@@H](CN(C)Cc2ccc(C(F)(F)F)cc2)[C@@H](C)CN([C@H](C)CO)C(=O)c2cc(NC(=O)Nc3cccc4ccccc34)ccc2O1	T cruzi growth-1 101.6 (no result: IDH1 mut inh) | T cruzi growth-2 104.4 | T cruzi growth-3 inactive | 3T3 cytotox inactive | 3T3 cytotox 2 inactive
C[C@H]1CN([C@@H](C)CO)C(=O)c2cccc(NC(=O)Nc3cccc4ccccc34)c2O[C@H]1CN(C)C(=O)Nc1ccccc1	T cruzi growth-1 102 (no result: IDH1 mut inh) | T cruzi growth-2 inconclusive | T cruzi growth-3 inactive | 3T3 cytotox inactive | 3T3 cytotox 2 inactive
COc1ccc(C#Cc2ccc3c(c2)[C@@H]2[C@@H](CCN2S(=O)(=O)c2ccccc2C)[C@@H](CO)N3)cc1	T cruzi growth-1 97 (no result: IDH1 mut inh) | T cruzi growth-2 109 | T cruzi growth-3 inactive | 3T3 cytotox inactive | 3T3 cytotox 2 55
CC(C(=O)Nc1cccnc1)N(c1ccc(Cl)cc1)S(C)(=O)=O (centres undefined)	none (no result: T cruzi growth-1, KDM4C inh)
CC=Cc1ccc2n(c1=O)C[C@H]1[C@H](CO)[C@@H](C(=O)NCc3ccccc3Cl)N(S(C)(=O)=O)[C@@H]21 (mixture of isomers)	T cruzi growth-1 107.4 (no result: IDH1 mut inh) | T cruzi growth-2 inactive | T cruzi growth-3 inactive | 3T3 cytotox inactive | 3T3 cytotox 2 inactive
C[C@H]1CCCCO[C@H](CN(C)S(=O)(=O)c2ccccc2)[C@@H](C)CN([C@@H](C)CO)C(=O)c2cc(NC(=O)Cc3ccccc3)ccc2O1	none (no result: T cruzi growth-1)
COc1ccc(NC(=O)Nc2ccc3c(c2)C(=O)N([C@@H](C)CO)C[C@H](C)[C@H](CN(C)S(=O)(=O)c2ccc(OC)cc2)OCCCC[C@@H](C)O3)cc1	none (no result: IDH1 mut inh)
O=C(Nc1ccccc1)N1C[C@@H]2[C@H](c3ccccc31)[C@@H](CO)N2Cc1ccccc1Cl	none (no result: IDH1 mut inh)
N#C/C(N)=C(\C#N)N=Cc1ccc(C#N)cc1	none (no result: T cruzi growth-1, KDM4C inh)
N#C[C@H]1[C@H](c2ccc(C#CC3CCCCC3)cc2)[C@@H](CO)N1S(=O)(=O)c1ccccc1	none (no result: IDH1 mut inh)
O=C(Nc1ccccc1F)N1C[C@@H]2[C@H](c3ccccc31)[C@H](CO)N2C(=O)C1CCOCC1	T cruzi growth-1 107 (no result: IDH1 mut inh) | T cruzi growth-2 inactive | T cruzi growth-3 inactive | 3T3 cytotox inactive | 3T3 cytotox 2 inactive
CCN(CC(=O)Nc1ccccc1)S(=O)(=O)c1ccc(F)cc1	none (no result: T cruzi growth-1, KDM4C inh)
COc1c(Cl)cc(C(=O)Nc2sc3c(c2C(=O)NC2CCS(=O)(=O)C2)CCC(C)C3)cc1Cl (centres undefined)	none (no result: T cruzi growth-1, KDM4C inh)
O=C(CC1NCCNC1=O)Nc1ccccc1[N+](=O)[O-] (centres undefined)	none (no result: T cruzi growth-1, KDM4C inh)
COc1ccc(S(=O)(=O)N(C)C[C@@H]2Oc3ncc(C#Cc4ccccc4)cc3C(=O)N([C@H](C)CO)C[C@@H]2C)cc1	T cruzi growth-1 109.3 | T cruzi growth-2 100.6 | T cruzi growth-3 inactive | 3T3 cytotox inactive | 3T3 cytotox 2 63.1
COc1ccc(NC(=O)C(C)N(c2ccc(C)c(C)c2)S(C)(=O)=O)cc1Cl (centres undefined)	none (no result: T cruzi growth-1, KDM4C inh)
C[C@@H]1CN([C@H](C)CO)C(=O)c2cccc(NC(=O)c3nc4ccccc4s3)c2O[C@@H]1CN(C)Cc1ccc(C(=O)Nc2ccccc2N)cc1	none
Cc1ccccc1CN1C(=O)C(O)(CC(=O)c2ccncc2)c2cc(Cl)ccc21 (centres undefined)	none (no result: T cruzi growth-1, KDM4C inh)
C[C@@H]1CCCCO[C@@H](CN(C)Cc2ccc(C(F)(F)F)cc2)[C@@H](C)CN([C@@H](C)CO)C(=O)c2cc(NC(=O)Nc3ccc(C(F)(F)F)cc3)ccc2O1	none (no result: IDH1 mut inh)
OC[C@H]1[C@@H](c2ccc(/C=C/c3ccccc3)cc2)[C@@H]2CN(Cc3cncnc3)CCCCN12	T cruzi growth-1 102 (no result: IDH1 mut inh, KDM4C inh) | T cruzi growth-2 106 | T cruzi growth-3 inactive | 3T3 cytotox inactive | 3T3 cytotox 2 105
COc1ccc(NC(=O)N2CCCCN3[C@H](CO)[C@@H](c4ccc(-c5ccccc5F)cc4)[C@H]3C2)cc1	none (no result: IDH1 mut inh)
CNC[C@@H]1OCCCC[C@H](C)Oc2ccc(NC(=O)NC3CCCCC3)cc2C(=O)N([C@@H](C)CO)C[C@@H]1C	T cruzi growth-1 111 | T cruzi growth-2 inactive | T cruzi growth-3 inactive | 3T3 cytotox inactive | 3T3 cytotox 2 inactive
Cc1noc(C)c1S(=O)(=O)Nc1ccc2c(c1)C(=O)N([C@H](C)CO)C[C@@H](C)[C@@H](CN(C)Cc1ccc(C(F)(F)F)cc1)OCCCC[C@H](C)O2	none
COc1cc(OC)c(NC(=O)CN2C(=O)c3ccccc3C2=O)cc1Cl	none (no result: T cruzi growth-1, KDM4C inh)
